# beta cell repl = MIN6 beta-cell proliferation induction; MIN6 cells proliferation, ATPlite luminescence, 48 h; cells starved in 0.2% serum; 100% = growth in 10% serum; proliferation, % at 10 µM; 0.29% of 330,000 active;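 active = compounds whose signal lies at least 3.5 SD above the mean of all wells on their plate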;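 note: 0% = DMSO-treated cells in low-serum medium and 100% = 10% serum control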
# HKDC1 inh = inhibitors of human hexokinase HKDC1; inhibition, % at 20 µM; 0.16% of 340,000 active; recombinant HKDC1, G6PDH/diaphorase resazurin coupled fluorescence;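 active = inhibition above about 35% when tested at 20 µM, limit read from the data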;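 note: plate controls were DMSO wells with enzyme for no effect and DMSO wells lacking enzyme for full effect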
#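 Assay system: in-house recombinant HK5 (HKDC1) enzyme. Input: HKDC1 at 5 µg/mL. Medium: Tris pH 8.0 buffer with MgCl2, Tween-20, BSA, BME. Dosing: single 20 µM dose. Schedule: 90 min reaction incubation at room temperature, dark. Signal: resazurin-to-resorufin fluorescence via G6PDH and diaphorase coupling, 525/613 nm. Controls: DMSO-enzyme wells negative, buffer-substituted wells positive.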
# VIM-2 inh = inhibitors of Pseudomonas aeruginosa VIM-2 metallo-beta-lactamase. purified VIM-2, nitrocefin hydrolysis, epi-absorbance fluorescence. inhibition, % at 5.6 µM. 0.89% of 290,000 active. AID 1527;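 active = inhibition above the mean of all tested compounds plus 3 SD, cutoff set per screening run, cut at about 7.5% in these data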;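 note: red hydrolysis product quenches plate fluorescence so inhibitors raise well fluorescence; 0% = enzyme with DMSO and 100% = DMSO without enzyme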
# IMP-1 inh = inhibitors of Pseudomonas aeruginosa IMP-1 metallo-beta-lactamase; purified IMP-1, nitrocefin hydrolysis, epi-absorbance fluorescence; AID 1556; 0.45% of 290,000 active; inhibition, % at 5.6 µM;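 active = inhibition above the mean plus 3 SD of all compounds in the same screening run, cut at about 4.5% in these data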;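 note: 0% = IMP-1 with DMSO and 100% = DMSO wells lacking enzyme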
#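 Assay system: purified recombinant IMP-1 beta-lactamase. Input: IMP-1 0.2 nM before substrate addition. Buffer or medium: Zinc- and detergent-supplemented HEPES buffer, pH 7.1. Schedule: 25 °C, 15 min preincubation, 25 min reaction. Signal: Epi-absorbance fluorescence, 480 nm excitation, 530 nm emission. Evaluation: percent inhibition from optical density relative to buffer-blank wells.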
# PvdQ acylase = P. aeruginosa PvdQ acylase inhibition; purified PvdQ acylase, fluorescence plate reader; inhibition, % at 10 µM; 0.063% of 340,000 active; in the data active = inhibition above about 30%, passing the limit was not always enough;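 note: 0% = vehicle neutral wells and 100% = reference inhibitor wells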
# ATG4B inhibitor = ATG4B (human) cysteine protease inhibition; Q9Y4P1; ATG4B cleavage of LC3-PLA2, NBD-HPC fluorescence, 1 h; inhibition, % at 8.33 µM; 0.51% of 340,000 active; AID 504462; in the data active = inhibition above about 40%
# Target sequence (Q9Y4P1 whole entry, looked up): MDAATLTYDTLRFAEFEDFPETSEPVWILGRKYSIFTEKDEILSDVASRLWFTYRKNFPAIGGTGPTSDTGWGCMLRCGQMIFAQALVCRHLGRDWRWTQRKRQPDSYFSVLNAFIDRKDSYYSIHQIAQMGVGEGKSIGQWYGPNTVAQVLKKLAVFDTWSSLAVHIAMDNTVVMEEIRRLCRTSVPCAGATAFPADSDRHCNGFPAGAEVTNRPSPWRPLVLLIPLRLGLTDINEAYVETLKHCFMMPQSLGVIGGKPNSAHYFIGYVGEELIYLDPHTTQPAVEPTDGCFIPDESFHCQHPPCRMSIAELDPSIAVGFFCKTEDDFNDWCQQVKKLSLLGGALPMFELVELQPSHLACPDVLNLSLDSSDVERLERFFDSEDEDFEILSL
# * marks the source's active call; other numbers are inactive results; nt = no result shown. Compounds with a hit are over-represented: about 2% of the library has one in this group of screens.
SMILES,beta cell repl,HKDC1 inh,VIM-2 inh,IMP-1 inh,PvdQ acylase,ATG4B inhibitor
Cc1cc(C(=O)CCl)c(C)n1-c1c(C)n(C)n(-c2ccccc2)c1=O,-5,5,-1,-3,-2,6
O=C(N/N=C/c1ccccc1F)c1cc2c(ccc3ccccc32)o1,-1,7,-1,5.0*,-16,-2
CCN(CCNC(=O)Nc1ccc(Cl)cc1)c1ccccc1,-4,5,-3,0,-12,15
CCCCCCNC(=O)c1c(O)c2cccc3c2n(c1=O)CCC3,-1,-6,-3,-3,4,12
Cc1ccc(Cn2cc(CCC(=O)O)c3ccccc32)cc1,-2,1,5,13*,-21,-1
CNc1ccc(Br)cc(C(=O)/C=C/c2cccc(Cl)c2Cl)c1=O,nt,23,-2,5.9*,-12,15
O=C(c1cc2nc(-c3ccccc3)cc(C(F)(F)F)n2n1)N1CCOCC1,0,-8,-1,-6,-9,-2
Cc1nn(CC(=O)N2CCN(C)CC2)c(=O)c2c1sc1ccccc12,3,1,11*,-4,-9,13
CCc1ccc(/C=C2\Oc3c(ccc(O)c3CN3CCN(C)CC3)C2=O)cc1,-2,-3,2,-2,-3,-1
N=c1c(C(=O)NC2CCCCC2)cc2c(=O)n3ccccc3nc2n1Cc1ccc(F)cc1,-8,-3,9.9*,0,-10,-4
Cc1ccc(Cl)cc1NC(=O)CCN1C(=O)C2C3CCC(C3)C2C1=O (stereo not drawn),-1,-11,-3,-4,-7,-1
Cc1ccc(Cl)cc1Nc1nc(-c2sc(NC(=O)C(C)(C)C)nc2C)cs1,-8,0,0,18*,-14,-5
N=c1c(C(=O)NC2CCCC2)cc2c(=O)n3ccccc3nc2n1Cc1ccccc1,-3,1,7.9*,0,-9,-1
C=CCn1c(-c2cccc3ccccc23)n[nH]c1=S,-3,-1,-5,-5,-11,0
Cc1cc(S(=O)(=O)NC2CCCCC2)ccc1OCC(=O)NCc1ccccn1,-2,-4,-4,-4,13,-5
O=C(CC1CCCC1)N1CCN(S(=O)(=O)c2ccc(F)cc2)CC1,-7,-6,nt,nt,-13,-3
CCC(OC(=O)CN1C(=O)C(=O)c2ccccc21)C(=O)Nc1ccccc1OC (stereo not drawn),-1,1,-3,-1,4,-9
Cc1cccc(-n2cnc(C(=O)O)c2)n1,-1,-4,9.7*,-1,-10,-8
O=C(NCCNCCO)c1c(O)c2cccc3c2n(c1=O)CCC3,-1,-2,10.0*,-2,-3,0
O=C(c1cc2nc(-c3ccccc3)cc(C(F)(F)F)n2n1)N1CCN2CCCC2C1 (stereo not drawn),2,-5,9.1*,-5,-5,2
COc1ccc(NC(=O)C2CCCN(C)C2)cc1OCC(C)C (stereo not drawn),-1,-2,-2,-2,-15,-8
COC(=O)C(Cc1ccc(O)cc1)NC(=O)Cn1cc(C)c(=O)[nH]c1=O (stereo not drawn),nt,-5,nt,nt,-11,nt
COc1ccc(CNS(=O)(=O)CCNC(=O)c2ccc(OC)cc2)cc1,6,5,nt,nt,-8,-2
O=S(=O)(O)c1cc(O)c2c(O)c(N=Nc3cc(Cl)ccc3O)c(S(=O)(=O)O)cc2c1,-2,1,-8,5.7*,-1,6
Cc1ccc(C)c(S(=O)(=O)N2CCN(C(=O)c3ccc(OCc4c(C)noc4C)cc3)CC2)c1,-4,2,nt,nt,-7,2
SMILES,beta cell repl,HKDC1 inh,VIM-2 inh,IMP-1 inh,PvdQ acylase,ATG4B inhibitor
Cc1ccc(NC(=S)NCCc2ccccc2)c(C)c1,0,-7,-5,-2,-8,-6
C=CCn1c(-c2ccccc2OC)n[nH]c1=S,-2,-8,9.8*,-2,-11,-10
CSc1sc(C(=O)O)c2c1C(=O)CC(C)(C)C2,-2,-3,nt,nt,-2,-3
COCCCNC(=O)c1ccc2c(=O)n(Cc3ccc4c(c3)OCO4)c(=S)[nH]c2c1,0,-2,-4,-3,-2,-13
C=CCn1c(-c2ccoc2)n[nH]c1=S,-1,1,10*,-4,10,-4
CNc1ccc(Br)cc(C(=O)/C=C/c2cccc(OC)c2OC)c1=O,-5,27,1,6.5*,20,7
COc1ccccc1/C=C/C=C1\Oc2c(ccc(O)c2CN2CCN(CCO)CC2)C1=O,-2,-9,2,27*,14,-4
CCN1CCN(Cc2c(O)ccc3c2O/C(=C\C=C\c2ccccc2)C3=O)CC1,-3,4,0,1,6,-7
Cc1cccc(-n2cnc(C(=O)N3CCN(C)CC3)c2)n1,-2,-30,-1,-3,-10,7
Cc1ncc([N+](=O)[O-])n1CCOC(=O)c1ccc(Cl)cc1Cl,3,-11,9.7*,-3,11,6
Cc1ccc(NC(=O)c2cc(F)c(F)cc2Cl)nc1,-2,-2,-2,-1,-5,-16
Cc1ccc(Cn2c(=N)c(C(=O)NC3CCCCC3)cc3c(=O)n4ccccc4nc32)cc1,-8,3,2,-2,-8,-4
Cc1noc(C(=O)N2CCN(c3ccccc3)CC2)c1Cl,-3,-3,-4,-4,-3,-4
CCOc1ccc(CNC(=O)Cn2nc(C)c3c(C)n(-c4ccc(C)cc4)nc3c2=O)cc1,-3,7,0,11*,-9,-8
N=C(N)c1ccc(/C=C/c2ccc(C(=N)N)cc2O)cc1,2,-7,4,5.7*,7,-2
COc1cccc(Nc2nc(-c3sc(NC(=O)CC(C)C)nc3C)cs2)c1,-8,1,-4,5.9*,-10,6
CC(C)(c1ccccc1)c1ccc(OCCN2CCOCC2)cc1,-4,0,1,4.9*,-3,4
Cc1ccc(C)c(NC(=S)NCCc2ccc(F)cc2)c1,-6,4,-2,20*,-2,3
Cc1ccc(C(=O)OCc2nc3ccsc3c(=O)[nH]2)o1,-4,-7,nt,nt,6,1
CCN(CC)CCNC(=O)c1c(O)c2cccc3c2n(c1=O)CCC3,nt,6,11*,-6,-11,3
COc1ccc(CCNS(=O)(=O)c2cnc(Cl)c(Br)c2)cc1OC,-1,-5,-3,-1,-8,-12
CSc1nnc(-c2ccc(NC(N)=S)cc2)o1,-3,-9,1,4.6*,-16,-8
COc1ccc(-c2[nH]ncc2CNCCn2cccn2)c(F)c1,-1,10,-3,-2,-9,6
COC(=O)c1cccc(NC(=O)c2cccnc2C(=O)O)c1C,-1,-4,-1,-2,9,2
